Screens from PubChem BioAssay.
This excerpt belongs to a sample that is enriched for hits.
Insulin prom act: TRM-6 insulin promoter activation; TRM-6 cells, insulin promoter eGFP reporter, imaging; plate-scaled: unstimulated 0, stimulated control 100; activation, % at 2 µM; actives 0.81% (n = 130,000);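 active = activation at 2 µM above a set limit, confirmed on inspection of the cell images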;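 note: share of cells whose green reporter signal exceeds an intensity cutoff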
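Test system: human fetal islet-derived TRM-6 cells with tamoxifen-inducible insulin promoter–eGFP reporter. Compound dosing: 2 µM final, single concentration. Incubation: tamoxifen pre-incubation 15 h overnight, then compound exposure 48 h at 37 °C. Signal: fixed-cell fluorescence microscopy, eGFP plus Hoechst.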
Active calls of the source: *; [ ] = dose if it differs, or a comment.

SMILES | Insulin prom act
Cc1ccnc(SCc2cc(=O)c(OC(=O)c3ccccc3)co2)n1 | 427.8*
OCCN(Cc1ccccc1)CC1CCCCC1 | -77.3
Cc1nc(N)nc(N)c1/C=C/C(C)(C)c1ccc(Cl)cc1 | 0.0
COC(=O)CNC(=O)c1sc2ncn(CC(=O)Nc3ccc(C)c(Cl)c3)c(=O)c2c1C | -7.1
COc1cc(/C=N/Nc2nc(N3CCCC3)nc(N3CCCC3)n2)ccc1O | 0.0
CCN1C(=O)/C(=C\C=C2/C=CC=CN2CC)SC1=S | -3.1
CNc1c([N+](=O)[O-])cnn1-c1ccccn1 | -8.6
O=C(CCC(=O)OCC(=O)c1ccc(Br)cc1)Nc1ccc(Br)c2cccnc12 | 2.7
CC(=O)c1cnc2cc(-c3cccc(Br)c3)nn2c1C | 7.1
Clc1ccc(COc2ccccc2-c2ccnc3ncnn23)cc1 | 9.1
CC(C)(C)c1ccc(/C=N/NC(=S)NC2CCCCC2)cc1 | 421.4*
O=c1cc(-c2ccccc2)nc(N2CCN(Cc3ccc4c(c3)OCO4)CC2)[nH]1 | 730.0*
CC1CN(c2snnc2C=C2C(=O)OC(C)(C)OC2=O)CC(C)O1 (stereo unspecified) | 0.0
O=C(CC1NC(=O)NC1=O)Nc1cccc2ccccc12 (stereo unspecified) | 569.2*
COc1ccc(C(C)NC(=O)c2ccccc2)cc1 (stereo unspecified) | 2.9
N#Cc1c(NC(=O)C2CC(c3ccccc3O)=NO2)sc2c1CCC2 (stereo unspecified) | 0.0
O=C(c1cc2cc(Cl)ccc2oc1=O)N1CCCC1 | 293.8
Cn1c(-c2cccc(Br)c2)n[nH]c1=O | 0.0
O=C(O)c1ccccc1C(=O)N1CCN(C(=O)c2ccccc2Cl)CC1 | 6.7
COC(=O)c1cc(NC(=O)c2cccc(Cl)c2)c(=O)oc1/C=C/Nc1cc(C)cc(C)c1 | 809.1*
N#Cc1cnn2c(N)c(-c3ccc(Cl)cc3)cnc12 | 9.1
CC[n+]1c(/C=C/C=C/N(C(C)=O)c2ccccc2)sc2ccccc21 | 203.3*
COc1ccc(N(CC(=O)N2CCN(Cc3ccc4c(c3)OCO4)CC2)S(C)(=O)=O)cc1OC | 90.9
CC(C(=O)N1CCOCC1)N1C(=O)c2ccccc2C1=O (stereo unspecified) | 282.4
CC(=O)c1ccc(N2CCN(C(=S)Nc3cccc(F)c3)CC2)cc1 | 138.5*
SMILES | Insulin prom act
Cc1cc(C)nc(NCCO)n1 | -7.1
O=C(CCCOc1ccccc1)Nc1cccc([N+](=O)[O-])c1 | -76.9
COc1cc(/C=C(\C#N)c2nc3ccccc3[nH]2)cc(Br)c1OCc1ccc(F)cc1 | -6.7
O=C(Oc1ccc2ccccc2c1)c1ccccc1 | 8.3
O=C(CSc1nc2ccccc2[nH]1)NCCc1ccc(Cl)cc1 | 3.7
CC(C)[C@H](NC(=O)c1ccc(C(C)(C)C)cc1)C(=O)Nc1nnc(C2CC2)s1 | -5.4
COc1ccc(S(=O)(=O)Nc2ccc(NC(C)=O)cc2)cc1[N+](=O)[O-] | 0.0
CN(C)c1ccc(/C=N/N2C(=N)N(c3ccccc3)C(=S)C2=Nc2ccccc2)cc1 | 252.4
CCN(CC)CCn1cnc2c([nH]c3cccc(OC)c32)c1=O | -9.5
Cc1ccccc1N1C(=O)CC1(C#N)c1ccc(OCc2ccccc2)cc1 (stereo unspecified) | 9.7
COc1cc2c(cc1NC(=O)COc1ccccc1OC)oc1ccccc12 | 3.3
CCN(CC)c1ccc(/C=C/C(=O)C2C(=O)C=C(C)OC2=O)cc1 (stereo unspecified) | 809.1*[fluoresces]
CCc1nc2sc3c(c2c(=O)o1)CCCC3 | -7.1
COc1ccc(S(=O)(=O)N(C)CC(=O)N2CCOCC2)cc1Cl | 462.5*
Cc1cc(C)nc(SCc2nnc(SCC(=O)Nc3ccccc3C)n2Cc2ccco2)n1 | 7.1
COc1ccc(Br)cc1C(=O)Nc1nnn(C)n1 | 0.0
CCC(=O)N1CCc2cc(S(=O)(=O)NC(Cc3ccccc3)C(=O)NC3CCCCC3)ccc21 (stereo unspecified) | 316.7*
CC(=O)c1ccc(NC(=O)C(C)NCc2ccccc2Cl)cc1 (stereo unspecified) | 109.1
COc1cc(OC)c(C(=O)NNC(=S)NC2CCCCC2)cc1OC | 7.9
COc1ccc(N2CCN(C(=O)CN(C)S(=O)(=O)c3cc(C)ccc3OC)CC2)cc1 | -5.6
O=C(/C=C/c1ccc([N+](=O)[O-])s1)N1CCCCC1 | 327.8*
CCC(C)c1ccccc1OCCn1ccnc1 (stereo unspecified) | -3.8
Cc1ccc(CN2CCN(/N=C/c3ccc(C(F)(F)F)cc3)CC2)c(C)c1 | -3.3
CCN(C(=O)Cc1c(C(=O)O)n(C)c2ccccc12)c1ccc(F)cc1 | -7.1
O=C(Nc1ccccc1C(F)(F)F)c1cc2ncc(CCCl)cn2n1 | -7.1
SMILES | Insulin prom act
Nc1c(C(=O)Nc2ccc(S(=O)(=O)N3CCCC3)cc2)sc2nc3cc4c(cc3cc12)CCC4 | 181.8
O=C(c1ccc(Cl)c([N+](=O)[O-])c1)N1CCN(Cc2ccc3c(c2)OCO3)CC1 | 121.4
O=C(NCc1ccccc1)N1CCN(c2ccc(F)cc2)CC1 | 7.0
CC(C)Cn1c(N)c(C(=O)CSc2nnnn2C)c(=O)n(C)c1=O | -8.8
Cc1ccc(Cn2c(SCC(=O)NCC3CCCO3)nc3c2c(=O)n(C)c(=O)n3C)cc1 (stereo unspecified) | 114.3
CN(C)S(=O)(=O)c1ccc(Oc2ccccc2)cc1 | 475.0*
COc1ccccc1/C(C)=N/NC(=S)NCc1ccccc1 | -8.1
CN(C)c1oc(-c2ccc(Cl)cc2)nc1S(=O)(=O)c1ccccc1 | -1.5
Cn1cc(Cl)c(C(=O)NNC(=S)NC2CCCCC2)n1 | 491.7*
Cc1cc(C(=O)CCl)c(C)n1CCc1ccc(F)cc1 | -100.0
CCOc1ccccc1OCCCNCc1ccco1 | 0.0
CCCN1C(=O)CC(c2ccco2)Sc2ccccc21 (stereo unspecified) | 3.2
CNC(=S)N(Cc1ccc(OC)cc1)Cc1cc2ccc(C)cc2[nH]c1=O | -7.7
COc1cc(C2NC(=S)NC(C)=C2C(=O)Nc2ccc(C)cc2)ccc1O (stereo unspecified) | 6.7
CCOC(=O)CC(=O)CSc1ncnc2c1cnn2-c1ccccc1 | -100.0
FC(F)(F)c1nc(-c2cccs2)ncc1-c1nnnn1-c1ccc(Cl)cc1 | 3.3
O=C(NCc1ccccn1)c1ccc(Cl)cc1Cl | 272.2
O=C(COC(=O)c1ccc(F)cc1F)NC1CC1 | 0.0
CCOC(=O)N1CCN(C(=O)CCNS(=O)(=O)c2ccc3c(c2)c(=O)n(C)c(=O)n3C)CC1 | 292.9*
CCOCC(=O)Nc1cc(C(=O)OC)cc(C(=O)OC)c1 | 6.7
Cc1ccc(NC(=O)CSc2nnc(-c3cccnc3)s2)cc1 | 9.4
O=C(c1ccc(S(=O)(=O)c2cccc(Cl)c2)c([N+](=O)[O-])c1)N1CCN(Cc2ccccc2)CC1 | -2.9
C[C@@H](C(=O)NCC1CC1)[C@@H]1C[C@@]1(C)[C@@H](NC(=O)OCc1ccccc1)c1ccccc1 | 0.0
Clc1cccc2c1Sc1ccccc1CC2N1CCNCC1 (stereo unspecified) | 3.2
O=C(CO/N=C/c1cccc([N+](=O)[O-])c1)NC1CCCCCC1 | 450.0*
Cc1nn(-c2ccccc2)c(C)c1NC(=O)COc1ccc(F)cc1Cl | 8.1
O=C(COC(=O)[C@@H]1CC(O)CN1S(=O)(=O)c1ccccc1[N+](=O)[O-])Nc1ccc2ccccc2c1 (stereo partly specified) | 5.1
